Data from ChEMBL document CHEMBL4145456, “Synthesis and biological evaluation of novel 2-arylvinyl-substituted naphtho[2,3-d]imidazolium halide derivatives as potent antitumor agents” (Eur J Med Chem, 2018).
Calls of active or inactive are those of the source. The rule behind the calls is not given here.

Tests used:
[1] = test system: A-375; assay: Antiproliferative activity against human A375 cells after 48 hrs by CellTiter 96 aqueous one solution assay; format: functional, cell-based; settings: A-375, 48 h
Summary of the method: (§1)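 Cells in 10% FBS medium with penicillin/streptomycin at 37°C, 5% CO2, seeded at 3000-10000 per well and precultured 1 day. DMSO stocks (10 mM) were diluted to a 10 µM top working solution, then serially diluted 3-fold in medium. Exposure was 48 h. Read-out was MTS tetrazolium-to-formazan absorbance at 492 nm. IC50 came from a three-parameter logistic fit, mean of three independent experiments.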

[2] = test system: PC-3; assay: Antiproliferative activity against human PC3 cells after 48 hrs by CellTiter 96 aqueous one solution assay; format: functional, cell-based; settings: PC-3, 48 h; summary of the method: as §1
[3] = test system: HeLa; assay: Antiproliferative activity against human HeLa cells after 48 hrs by CellTiter 96 aqueous one solution assay; format: functional, cell-based; summary of the method: as §1
[4] = test system: A-375; assay: Induction of apoptosis in human A375 cells after 24 hrs by Annexin V/propidium iodide staining-based FACS analysis; format: functional, cell-based
[5] = test system: A-375; assay: Induction of apoptosis in human A375 cells assessed as decrease in Bcl-2 expression at 10 to 1000 nM after 48 hrs by Western blot analysis; format: functional, cell-based
Summary of the method: (§2)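 A375 cells at 1×10^5 per well were treated for 48 h and lysed in RIPA buffer. Equal protein was run on 12% SDS-PAGE and transferred to PVDF, which was blocked in 5% milk/PBS for 1 h at room temperature. Primary antibodies (survivin, caspase-3, Bcl-2, PARP, p-ERK, total ERK, GAPDH) were used at 1:1000. GAPDH served as loading control.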

[6] = test system: A-375; assay: Induction of apoptosis in human A375 cells assessed as viable cells at 1000 nM after 24 hrs by Annexin V/propidium iodide staining-based FACS analysis (reference value: 92.2%); format: functional; settings: A-375, 24 h, read-out: Activity
[7] = test system: A-375; assay: Induction of apoptosis in human A375 cells assessed as decrease in survivin expression at 10 to 1000 nM after 48 hrs by Western blot analysis; format: functional, cell-based; summary of the method: as §2
[8] = test system: PC-3; assay: Induction of apoptosis in human PC3 cells assessed as viable cells at 100 nM after 24 hrs by Annexin V/propidium iodide staining-based FACS analysis (reference value: 97.0%); format: functional; settings: PC-3, 24 h, read-out: Activity
[9] = test system: A-375; assay: Induction of apoptosis in human A375 cells assessed as increase in procaspase-3 cleavage at 10 to 1000 nM after 48 hrs by Western blot analysis; format: functional, cell-based; summary of the method: as §2
[10] = test system: A-375; assay: Induction of apoptosis in human A375 cells assessed as viable cells at 10 nM after 24 hrs by Annexin V/propidium iodide staining-based FACS analysis (reference value: 92.2%); format: functional; settings: A-375, 24 h, read-out: Activity
[11] = test system: PC-3; assay: Induction of apoptosis in human PC3 cells assessed as viable cells at 10 nM after 24 hrs by Annexin V/propidium iodide staining-based FACS analysis (reference value: 97.0%); format: functional; settings: PC-3, 24 h, read-out: Activity
[12] = test system: PC-3; assay: Induction of apoptosis in human PC3 cells assessed as viable cells at 1 nM after 24 hrs by Annexin V/propidium iodide staining-based FACS analysis (reference value: 97.0%); format: functional; settings: PC-3, 24 h, read-out: Activity
[13] = test system: A-375; assay: Induction of apoptosis in human A375 cells assessed as viable cells at 100 nM after 24 hrs by Annexin V/propidium iodide staining-based FACS analysis (reference value: 92.2%); format: functional; settings: A-375, 24 h, read-out: Activity
[14] = test system: Ehrlich; assay: Antitumor activity against mouse EAC cells implanted in ICR mouse assessed as tumor growth inhibition at 30 mg/kg, ip qd dosed for 10 consecutive days relative to control; settings: read-out: TGI
[15] = test system: Mus musculus; assay: Toxicity in ICR mouse implanted with EAC cells assessed as decrease in spleen index at 0.06 to 0.6 mg/kg, ip qd dosed for 10 consecutive days; format: organism-based; settings: in vivo
Summary of the method: (§3)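 Adult male ICR mice, 6 weeks, 20-25 g, n=7 per group. Given 5×10^6 EAC cells s.c. in the right thigh; cells came from intraperitoneal passage in donor mice. From day 1, dosed i.p. daily for 10 d (0.1 mL/10 g) in saline with 4% DMA and 2% Solutol HS15; vehicle controls included. Spleen and thymus weighed at sacrifice; organ index is organ weight/body weight.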

[16] = test system: Mus musculus; assay: Toxicity in ICR mouse implanted with EAC cells assessed as decrease in thymus index at 0.06 to 0.6 mg/kg, ip qd dosed for 10 consecutive days; format: organism-based; settings: in vivo; summary of the method: as §3
[17] = species: Homo sapiens; assay: Induction of microtubule disruption in human A375 cells assessed as cell shrunk with improper microtubule bundling at 70 nM after 24 hrs by FITC/DAPI staining-based fluorescence assay
Summary of the method: (§4)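 A375 cells grown in 96-well plates, 8×10^3 cells/well, exposed to DMSO vehicle or compound for 24 h at 37°C. Cells were washed, then fixed, blocked and permeabilized. They were stained overnight with monoclonal α-tubulin primary antibody, then 3 h with FITC-labelled secondary; nuclei counterstained with DAPI. Imaged on an automated imaging system at 200×. Paclitaxel served as positive control.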

[18] = species: Homo sapiens; assay: Induction of microtubule disruption in human A375 cells assessed as cell detachment at 70 nM after 24 hrs by FITC/DAPI staining-based fluorescence assay; summary of the method: as §4
[19] = species: Homo sapiens; assay: Induction of microtubule disruption in human A375 cells assessed as appearance of rounded cell at 70 nM after 24 hrs by FITC/DAPI staining-based fluorescence assay
Summary of the method: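 A375 cells at 8×10^3 per well were treated for 24 h at 37°C, then washed, fixed, blocked and permeabilized. They were stained with anti-α-tubulin overnight and a FITC secondary for 3 h, and nuclei were counterstained with DAPI. Automated imaging was at 200×, and rounded cells were scored from morphology.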

| Compound | IC50 [1] [µM] | IC50 [2] [µM] | IC50 [3] [µM] | further results |
| --- | --- | --- | --- | --- |
| COCC[n+]1c2c(n(Cc3cccc(OC)c3)c1/C=C/c1c[nH]c3ccccc13)C(=O)c1ccccc1C2=O | 0.353 | 0.215 | 1.37 | – |
| CC[n+]1c2c(n(C(C)C)c1/C=C/c1ccc(O)cc1)C(=O)c1ccccc1C2=O | 5.58 | 0.072 | > 30 | – |
| CC[n+]1c2c(n(C3CC3)c1/C=C/c1ccccc1)C(=O)c1ccccc1C2=O | 1.31 | 0.038 | 6.54 | – |
| COCC[n+]1c2c(n(Cc3cccc(OC)c3)c1/C=C/c1cc(OC)c(OC)c(OC)c1)C(=O)c1ccccc1C2=O | 1 | 0.291 | 7.5 | – |
| CC[n+]1c2c(n(C3CC3)c1/C=C/c1ccc(OC)c(OC)c1)C(=O)c1ccccc1C2=O | 8 | 0.066 | 13.5 | – |
| CC[n+]1c2c(n(C(C)C)c1/C=C/c1c[nH]c3ccccc13)C(=O)c1ccccc1C2=O | 0.553 | 0.071 | 6.12 | – |
| COCC[n+]1c2c(n(Cc3ccccc3)c1/C=C/c1ccc(O)c(OC)c1)C(=O)c1ccccc1C2=O | 0.536 | 0.022 | 1.13 | – |
| CC[n+]1c2c(n(C(C)C)c1/C=C/c1ccc(C)cc1)C(=O)c1ccccc1C2=O | 1.07 | 0.022 | 1.12 | Activity [4]: Dose-dependent effect; Activity [5]: Active; viability at 1 µM [6]: 65.7%; Activity [7]: Active; viability at 0.1 µM [8]: 75.6%; Activity [9]: Active; viability at 0.01 µM [10]: 88.3%; viability at 0.01 µM [11]: 96.5%; viability at 0.001 µM [12]: 98%; viability at 0.1 µM [13]: 82.2% |
| CC[n+]1c2c(n(C3CC3)c1/C=C/c1c[nH]c3ccccc13)C(=O)c1ccccc1C2=O | 0.891 | 0.052 | 2.05 | – |
| O=P1(N(CCCl)CCCl)NCCCO1 (stereo not drawn) [CYCLOPHOSPHAMIDE ANHYDROUS] | – | – | – | inhibition in vivo at 30 mg/kg [14]: 48.9% |
| COCC[n+]1c2c(n(Cc3ccccc3)c1/C=C/c1cccc(O)c1)C(=O)c1ccccc1C2=O | 0.791 | 0.1 | 4.86 | – |
| COCC[n+]1c2c(n(Cc3cccc(OC)c3)c1/C=C/c1cccc(O)c1)C(=O)c1ccccc1C2=O | 1.12 | 0.222 | 7.33 | – |
| COCC[n+]1c2c(n(Cc3ccccc3)c1/C=C/c1c[nH]c3ccccc13)C(=O)c1ccccc1C2=O.[Br-] | – | – | – | Activity [15]: Non-Toxic; Activity [16]: Non-Toxic |
| COCC[n+]1c2c(n(Cc3ccccc3)c1/C=C/C=C/c1ccccc1)C(=O)c1ccccc1C2=O | 0.551 | 0.212 | 1.28 | – |
| CC(=O)O[C@H]1C(=O)[C@@]2(C)[C@H]([C@H](OC(=O)c3ccccc3)[C@]3(O)C[C@H](OC(=O)[C@H](O)[C@@H](NC(=O)c4ccccc4)c4ccccc4)C(C)=C1C3(C)C)[C@]1(OC(C)=O)CO[C@@H]1C[C@@H]2O | – | – | – | Activity [17]: Active; Activity [18]: Active; Activity [19]: Active |
| CC[n+]1c2c(n(C3CC3)c1/C=C/c1cccc([N+](=O)[O-])c1)C(=O)c1ccccc1C2=O | 5.36 | 0.028 | 11.3 | – |
| CC[n+]1c2c(n(C(C)C)c1/C=C/c1cccc(O)c1)C(=O)c1ccccc1C2=O | 2.94 | 0.14 | 13 | – |
| CC[n+]1c2c(n(C3CC3)c1/C=C/c1ccc(O)c(OC)c1)C(=O)c1ccccc1C2=O | 13.9 | 0.038 | 18.5 | – |
| COCC[n+]1c2c(n(Cc3ccccc3)c1C)C(=O)c1ccccc1C2=O | 1.14 | 0.073 | 10 | – |
| CC[n+]1c2c(n(C(C)C)c1/C=C/c1ccc(O)c(OC)c1)C(=O)c1ccccc1C2=O | 6.58 | 0.09 | > 30 | – |
| CC[n+]1c2c(n(C(C)C)c1/C=C/c1ccc([N+](=O)[O-])cc1)C(=O)c1ccccc1C2=O | 1.43 | 0.039 | 9.93 | – |
| CC[n+]1c2c(n(C3CC3)c1/C=C/c1cc(OC)c(OC)c(OC)c1)C(=O)c1ccccc1C2=O | 26 | 0.143 | > 30 | – |
